Test results from ChEMBL document CHEMBL3797174, “Iodine catalyzed simple and efficient synthesis of antiproliferative 2-pyridones” (Bioorg Med Chem Lett, 2016).

How the values were obtained:
HepG2 = test: Cytotoxicity against human HepG2 cells assessed as inhibition of cell proliferation after 24 hrs by MTT assay; type: functional, cell-based; settings: HepG2, 24 h
In short: (§1)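 MTT reduction by viable cells; formazan dissolved in DMSO, absorbance read at 570 nm. […] Values expressed as IC50 (µM).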

A549 = test: Cytotoxicity against human A549 cells assessed as inhibition of cell proliferation after 24 hrs by MTT assay; type: functional, cell-based; settings: A549, 24 h; in short: as §1
[1] = Cytotoxicity against human SKOV3 cells assessed as inhibition of cell proliferation after 24 hrs by MTT assay; type: functional, cell-based; settings: SK-OV-3, 24 h; in short: as §1
MRC5 = test: Cytotoxicity against human MRC5 cells assessed as cell viability after 24 hrs by MTT assay; type: cell-based; settings: MRC5, 24 h; in short: as §1
MCF7 [2] = test: Cytotoxicity against human MCF7 cells assessed as inhibition of cell proliferation after 24 hrs by MTT assay; type: functional, cell-based; settings: MCF7, 24 h
MCF7 [3] = test: Induction of apoptosis in human MCF7 cells assessed as increase in caspase 9 activation at 8 to 12 uM using AFC-conjugated […] as substrate after 24 to 48 hrs by fluorescence analysis relative to control; type: functional
MCF7 [4] = test: Induction of apoptosis in human MCF7 cells assessed as increase in caspase 3 activation at 8 to 12 uM using AFC-conjugated […] as substrate after 24 to 48 hrs by fluorescence analysis relative to control; type: functional

CCOC(=O)c1c(C)[nH]c(=O)c(C#N)c1-c1ccc([N+](=O)[O-])cc1
IC50 (HepG2): 21.7 µM | IC50 (A549): > 100 µM | IC50 [1]: > 100 µM | IC50 (MRC5): 2230 µM | IC50 (MCF7 [2]): 82 µM

CCOC(=O)c1c(C)[nH]c(=O)c(C#N)c1-c1ccco1
IC50 (HepG2): 57.4 µM | IC50 (A549): > 100 µM | IC50 [1]: 76 µM | IC50 (MRC5): 407 µM | IC50 (MCF7 [2]): 17.5 µM

CCOC(=O)c1c(C)[nH]c(=O)c(C#N)c1-c1cccs1
IC50 (HepG2): 74 µM | IC50 (A549): 20.1 µM | IC50 [1]: 97.3 µM | IC50 (MRC5): 205 µM | IC50 (MCF7 [2]): 33.4 µM

CCOC(=O)c1c(C)[nH]c(=O)c(C#N)c1-c1ccc(C#N)cc1
IC50 (HepG2): 20.2 µM | IC50 (A549): > 100 µM | IC50 [1]: > 100 µM | IC50 (MRC5): 1220 µM | IC50 (MCF7 [2]): 9.32 µM

CCOC(=O)c1c(C)[nH]c(=O)c(C#N)c1-c1cc(OC)c(OC)c(OC)c1
IC50 (HepG2): 20.9 µM | IC50 (A549): 23.4 µM | IC50 [1]: > 100 µM | IC50 (MRC5): 253 µM | IC50 (MCF7 [2]): 18.1 µM

CCOC(=O)c1c(C)[nH]c(=O)c(C#N)c1-c1ccc(C)cc1
IC50 (HepG2): 11.9 µM | IC50 (A549): 15.8 µM | IC50 [1]: > 100 µM | fold change (FC) (MCF7 [3]): 2 | fold change (FC) (MCF7 [4]): 2 | IC50 (MRC5): 438 µM | IC50 (MCF7 [2]): 8 µM

CCOC(=O)c1c(C)[nH]c(=O)c(C#N)c1-c1ccccc1
IC50 (HepG2): 38.5 µM | IC50 (A549): > 100 µM | IC50 [1]: > 100 µM | IC50 (MRC5): 220 µM | IC50 (MCF7 [2]): 22 µM

CCOC(=O)c1c(C)[nH]c(=O)c(C#N)c1-c1ccc(Br)cc1
IC50 (HepG2): 65.5 µM | IC50 (A549): > 100 µM | IC50 [1]: > 100 µM | IC50 (MRC5): 310 µM | IC50 (MCF7 [2]): 31.8 µM

CCOC(=O)c1c(C)[nH]c(=O)c(C#N)c1-c1ccc(OC)cc1
IC50 (HepG2): 51.5 µM | IC50 (A549): 25.1 µM | IC50 [1]: > 100 µM | IC50 (MRC5): 192 µM | IC50 (MCF7 [2]): 36.1 µM

CCOC(=O)c1c(C)[nH]c(=O)c(C#N)c1-c1ccccc1Cl
IC50 (HepG2): 34.1 µM | IC50 (A549): 25 µM | IC50 [1]: > 100 µM | IC50 (MRC5): 229 µM | IC50 (MCF7 [2]): 25.4 µM

CCOC(=O)c1c(C)[nH]c(=O)c(C#N)c1-c1ccc(F)cc1
IC50 (HepG2): 18.6 µM | IC50 (A549): 15.4 µM | IC50 [1]: > 100 µM | IC50 (MRC5): 149 µM | IC50 (MCF7 [2]): 22.9 µM

CCOC(=O)c1c(C)[nH]c(=O)c(C#N)c1-c1ccc2c(c1)OCO2
IC50 (HepG2): > 100 µM | IC50 (A549): 27.3 µM | IC50 [1]: > 100 µM | IC50 (MRC5): 192 µM | IC50 (MCF7 [2]): 34 µM

CCOC(=O)c1c(C)[nH]c(=O)c(C#N)c1-c1cccc2ccccc12
IC50 (HepG2): 32.3 µM | IC50 (A549): 24 µM | IC50 [1]: > 100 µM | IC50 (MRC5): 196 µM | IC50 (MCF7 [2]): 31.4 µM

COc1cccc2c1C(=O)c1c(O)c3c(c(O)c1C2=O)C[C@@](O)(C(=O)CO)C[C@@H]3O[C@H]1C[C@H](N)[C@H](O)[C@H](C)O1 [DOXORUBICIN]
IC50 (HepG2): 3.39 µM | IC50 (A549): 0.23 µM | IC50 [1]: 25 µM | IC50 (MRC5): 89.7 µM
